As usually defined, the Ki is the dissociation constant of the complex between target and ligand, obtained from inhibition or displacement. A low value points to higher affinity.

Assay [1] has as its target T1, 3-hydroxy-3-methylglutaryl-coenzyme A reductase (Rattus norvegicus, UniProt P51639).
T1 sequence (P51639 whole entry): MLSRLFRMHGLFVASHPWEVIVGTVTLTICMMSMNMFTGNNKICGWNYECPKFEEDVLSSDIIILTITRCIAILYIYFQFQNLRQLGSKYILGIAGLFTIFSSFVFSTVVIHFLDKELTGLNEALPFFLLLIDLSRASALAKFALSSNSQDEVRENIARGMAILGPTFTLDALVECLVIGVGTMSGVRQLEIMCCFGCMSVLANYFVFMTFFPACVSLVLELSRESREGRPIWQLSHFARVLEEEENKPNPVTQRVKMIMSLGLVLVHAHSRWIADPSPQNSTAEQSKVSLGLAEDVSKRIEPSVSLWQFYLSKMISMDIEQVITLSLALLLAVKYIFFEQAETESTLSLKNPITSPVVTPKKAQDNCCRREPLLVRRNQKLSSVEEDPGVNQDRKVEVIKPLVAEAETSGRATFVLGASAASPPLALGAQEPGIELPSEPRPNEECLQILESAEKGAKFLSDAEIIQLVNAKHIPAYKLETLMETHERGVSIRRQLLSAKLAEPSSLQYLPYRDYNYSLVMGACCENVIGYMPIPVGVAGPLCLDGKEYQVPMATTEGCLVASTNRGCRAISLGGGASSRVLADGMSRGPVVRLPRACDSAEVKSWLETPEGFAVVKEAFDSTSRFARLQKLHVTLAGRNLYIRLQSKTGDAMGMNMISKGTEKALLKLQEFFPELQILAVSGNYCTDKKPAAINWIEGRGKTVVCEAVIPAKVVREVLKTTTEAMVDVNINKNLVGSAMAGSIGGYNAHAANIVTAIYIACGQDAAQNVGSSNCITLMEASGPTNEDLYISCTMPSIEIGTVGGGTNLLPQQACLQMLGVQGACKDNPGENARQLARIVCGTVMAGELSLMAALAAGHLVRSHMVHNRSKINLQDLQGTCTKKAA
The experiment in a line: Binding affinity against HMG-CoA reductase in rat liver microsomes. Details: species or system Microsome. In outline:
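Rat liver microsomes (Edwards preparation, stored at -78 °C), 1.3 mg (0.068 mg protein) per 500 μL assay; 150 mM phosphate pH 6.8, 180 mM KCl, 16 mM Na2EDTA, 9 mM DTT, 10.0 mM glucose 6-phosphate, 2.1 mM NADP, 2 U G6P dehydrogenase, 20 μM (R,S)-[3-14C]HMG-CoA; lactones preincubated 30 min at 37 °C for ring opening; inhibitors in DMSO; KOH stop; four concentrations in duplicate; I50 extrapolated from %inhibition vs log concentration.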

Assay [2] deals with T1, 3-hydroxy-3-methylglutaryl-coenzyme A reductase. The experiment in a line: Inhibition of HMG-CoA reductase in rat liver microsomes. Conditions: read-out: I50. Details: species or system Microsome. In short, it runs like this: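 Rat liver microsomes (0.068 mg protein) in 150 mM phosphate pH 6.8, 180 mM KCl, 16 mM EDTA, 9 mM DTT, 10.0 mM glucose 6-phosphate, 2.1 mM NADP, G6P dehydrogenase, 20 μM (R,S)-[3-14C]HMG-CoA. Lactones were preincubated 30 min at 37 °C for ring opening. Inhibitors were given in DMSO. Reaction stopped with KOH; initial mevalonate rate measured. Four concentrations over four log units, in duplicate; I50 extrapolated from %inhibition vs log concentration.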
On the technique in general: Microsomes from liver hold many membrane-bound enzymes, among them those of drug oxidation.

Where only a bound is given, the exact number is not on record here.

`CC[C@H](C)C(=O)O[C@H]1CCC=C2C=C[C@H](C)[C@H](CC[C@@H]3C[C@@H](O)CC(=O)O3)[C@H]21` [MEVASTATIN] registered a Ki in assay [1] of 1.4 nM. Besides, the IC50 in assay [2] was found to be 13 nM.
With `CC[C@H](C)C(=O)O[C@H]1CCC=C2C=C[C@H](C)[C@H](CC[C@@H]3C[C@H](O)CC(=O)O3)C21` (some centres not stated), the IC50 in assay [2] amounted to 4000 nM.
Still for that read-out and setting: for `CC[C@H](C)C(=O)O[C@@H]1CCC=C2C=C[C@@H](C)[C@@H](COC(=O)C[C@H](O)CC(=O)O)[C@@H]21` the value was 25000 nM; for `CC[C@H](C)C(=O)O[C@@H]1CCC=C2C=C[C@@H](C)[C@@H](CC[C@@H]3C[C@@H](O)CC(=O)O3)[C@@H]21`, 10000 nM.
Still for that read-out and setting: in the case of `CC[C@H](C)C(=O)O[C@@H]1CCC=C2C=C[C@@H](C)[C@@H](CC[C@H]3C[C@@H](O)CC(=O)O3)[C@@H]21` it was 79000 nM.
Same read-out and setting: for `CC[C@H](C)C(=O)O[C@H]1C[C@@H](C)C[C@@H]2C=C[C@H](C)[C@H](CC[C@@H]3C[C@@H](O)CC(=O)O3)C12` (some centres not stated) the value was 1.6 nM.
Turning to `CC[C@H](C)C(=O)O[C@H]1CCC=C2C=C[C@H](C)[C@H](CCC(=O)C[C@@H](O)CC(=O)O)[C@H]21`, the IC50 in assay [2] was 32 nM.
Same read-out and setting: for `CC[C@H](C)C(=O)O[C@H]1CCC=C2C=C[C@H](C)[C@H](/C=C/C(=O)C[C@@H](O)CC(=O)O)[C@H]21` the value was 630 nM; for `CC[C@H](C)C(=O)O[C@H]1CCC=C2C=C[C@H](C)[C@H](COC(=O)C[C@@H](O)CC(=O)O)[C@H]21`, 630 nM; for `CC[C@H](C)C(=O)O[C@H]1CCC=C2C=C[C@H](C)[C@H](COC(=O)CCCC(=O)O)C21` (some centres not stated), 7100 nM.
On the same count and under the same terms, for `CC[C@H](C)C(=O)O[C@@H]1CCC=C2C=C[C@@H](C)[C@@H](COC(=O)CCCC(=O)O)[C@@H]21` the value was 110000 nM.
For `CC[C@H](C)C(=O)O[C@H]1C[C@@H](C)C[C@@H]2C=C[C@H](C)[C@H](/C=C/C(=O)C[C@@H](O)CC(=O)O)C12` (some centres not stated), the IC50 in assay [2] was determined as 320 nM.
On the same count and under the same terms, in the case of `CC[C@H](C)C(=O)O[C@H]1CCC=C2C=C[C@H](C)[C@H](CC[C@H]3C[C@H](O)CC(=O)O3)C21` (some centres not stated) it was 2000 nM.
On the same count and under the same terms, for `CC[C@H](C)C(=O)O[C@@H]1CCC=C2C=C[C@@H](C)[C@@H](COC(=O)C[C@@H](O)CC(=O)O)[C@@H]21` the value was above 25000 nM.
The same measure, in the same setting: for `CC[C@H](C)C(=O)O[C@H]1CCC=C2C=C[C@H](C)[C@H](CC[C@H]3C[C@@H](O)CC(=O)O3)C21` (some centres not stated) the value was 2000 nM; for `CC[C@H](C)C(=O)O[C@H]1CCC=C2C=C[C@H](C)[C@H](COC(=O)C[C@H](O)CC(=O)O)[C@H]21`, 5000 nM.

These data come from ChEMBL document CHEMBL1123621, “Total synthesis and biological evaluation of structural analogues of compactin and dihydromevinolin” (J Med Chem, 1987).
